We go through nine molecules from PMC11223518 (Science signaling, 2024).

For assay [1], the system named is patients with conventional, treatment-resistant depression. The conditions noted are these: single infusion of sub-anesthetic dose; cited from earlier work.
The test system of assay [2] is autophagy, BDNF-mTOR signaling pathway. The conditions noted are these: through the BDNF-mTOR signaling pathway; cited from earlier work.
Assay [3] deals with primary murine hippocampal neurons. The assay can be described thus: Synaptic density. The conditions noted are these: K252a 200 nM or LY294002 1 μM, Syn3 0.2 μM, BDNF 25 ng/mL 24 hours; n = 20 neurons. It is filed as cell-based, mouse.
In assay [4] the test system is Akt, GSK3α/β, S6K, S6 phosphorylation in primary murine hippocampal neurons. It is filed as cell-based, mouse. Conditions: K252a 200 nM or LY294002 1 μM for 1 hour, then Syn3 0.2 μM, BDNF 25 ng/mL 20 min; n = 5.
Assay [5] concerns primary murine hippocampal neurons. The assay can be described thus: PSD-95 puncta formation in vitro. It is filed as cell-based, mouse. Conditions: for effect of inhibitor on the effects of Syn3 (PSD-95 puncta): K252a 200 nM or LY294002 1 μM for 1 hour; for effect of inhibitor on the effects of Syn3 (PSD-95 puncta) / BDNF+Syn3–induced PSD-95 puncta formation with inhibitor: then Syn3 0.2 μM, BDNF 25 ng/mL 24 hours; for BDNF+Syn3–induced PSD-95 puncta formation with inhibitor: K252a 200 nM or LY294002 1 μM, n = 20 neurons. The method, boiled down: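 Primary murine hippocampal neurons were pretreated with test compound (0.2 µM) for 20 min, some first with K252a (200 nM) or LY294002 (1 µM) for 1 hour, then given BDNF for 24 hours. Cells were fixed in 4% paraformaldehyde for 15 min and blocked in 0.3% Triton X-100/5% goat serum. Primary antibody ran overnight at 4°C, secondary 2 hours at room temperature. Puncta were counted per 10-µm second-order dendrite 35–45 µm from the soma.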

Assay [6] has the same test system. The assay is described as follows: Dendritic spine density. The class given is cell-based, mouse. Conditions: K252a 200 nM or LY294002 1 μM, Syn3 0.2 μM, BDNF 25 ng/mL 24 hours; n = 15 neurons.
The test system of assay [7] is insulin receptor signaling. The assay can be described thus: Insulin-induced Akt-S6K signaling in primary hippocampal neurons. The class given is cell-based, mouse. The conditions noted are these: insulin 1 μg/mL, 20 min. The gist of the method: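 Primary murine hippocampal neurons were pre-treated 20 min with test compound (0.2 µM) or vehicle, then with insulin (1 μg/mL) for 20 min. Cells were lysed in ice-cold RIPA for 30 min and centrifuged. Equal protein was run on SDS-PAGE and blotted to PVDF, blocked in 5% milk/TBS-T, then probed overnight at 4°C with primary antibodies and HRP secondaries. Data are mean ± SD.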

The subject of assay [8] is C57BL/6J mice, corticosterone model of depression. The assay can be described thus: Forced swim test, corticosterone model. The class given is in vivo, mouse. Conditions: corticosterone 20 mg/kg s.c. daily for 21 days. The method, boiled down:
(§1)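 C57BL/6J mice, 4–5 weeks old, equal numbers male and female. Corticosterone emulsified in propylene glycol given s.c. daily between 10:00 and 12:00 for 21 days; controls got vehicle. Test compound then given i.p. (1 or 10 mg/kg; in one series 1 mg/kg with testing 12 hours later, n = 9 per group). Mice acclimated to the testing room for 30 min.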

The test system is the same in assay [9]. The assay is described as follows: Sucrose preference test, corticosterone model. It is filed as in vivo, mouse. The conditions noted are these: corticosterone 20 mg/kg s.c. daily for 21 days. The method, boiled down: as §1
Assay [10] shares this test system. The assay is described as follows: Tail suspension test, corticosterone model. It is filed as in vivo, mouse. Conditions: corticosterone 20 mg/kg s.c. daily for 21 days. The gist of the method:
as §1

The test system of the next assay is TrkB signaling. The conditions noted are these: cited from earlier work.
The subject of assay [11] is platelet-derived growth factor (PDGF) receptor signaling. The assay is described as follows: PDGF-induced Akt-S6K signaling in primary hippocampal neurons. The class given is cell-based, mouse. Conditions: PDGF-BB 25 ng/mL, 20 min.
Assay [12] deals with primary murine hippocampal neurons. The assay can be described thus: Sholl analysis of dendritic complexity/neurite outgrowth. The class given is cell-based, mouse. The conditions noted are these: BDNF 25 ng/mL, 24h; n = 26 neurons.

With `CNC1(c2ccccc2Cl)CCCCC1=O` (centres unmarked) [ketamine], in assay [1], the “antidepressant effects in patients” value was “produces rapid antidepressant effects in patients with conventional, treatment-resistant depression”.
As to `CN[C@]1(c2ccccc2Cl)CCCCC1=O` [esketamine], in assay [2], the autophagy result is on record as “acts to inhibit autophagy”.
For the molecule `COC(=O)[C@@]1(O)C[C@H]2O[C@]1(C)n1c3ccccc3c3c4c(c5c6ccccc6n2c5c31)C(=O)NC4` [K252a], the “effect of Syn3 on synaptic density with inhibitor” value in assay [3] is given as “blocked the effect of Syn3 on synaptic density”. The “BDNF plus Syn3 stimulation of Akt and S6K phosphorylation with inhibitor” value in assay [4] is “blocked”. In addition, in [5], the “effect of inhibitor on the effects of Syn3 (PSD-95 puncta)” value was “blocked the effects of Syn3” and the “BDNF+Syn3–induced PSD-95 puncta formation with inhibitor” value is recorded as “reversed”. For the same molecule, in assay [6], the “density of dendritic spines, BDNF + Syn3 with inhibitor” value is “reversed”.
As to insulin: recombinant insulin, in assay [7], the “Akt and S6K phosphorylation” value was “increased Akt and S6K phosphorylation”.
As for `O=c1cc(N2CCOCC2)oc2c(-c3ccccc3)cccc12` [LY294002], in assay [3], the “effect of Syn3 on synaptic density with inhibitor” value is recorded as “blocked the effect of Syn3 on synaptic density”. Besides, the “BDNF plus Syn3 stimulation of Akt and S6K phosphorylation with inhibitor” value in [4] is listed as “blocked”. Also, in [5], the “effect of inhibitor on the effects of Syn3 (PSD-95 puncta)” value was “blocked the effects of Syn3” and the “BDNF+Syn3–induced PSD-95 puncta formation with inhibitor” value is recorded as “reversed”. Besides, the “density of dendritic spines, BDNF + Syn3 with inhibitor” value in [6] is “reversed”.
As for `C[C@]12C[C@H](O)[C@H]3[C@@H](CCC4=CC(=O)CC[C@@]43C)[C@@H]1CC[C@@H]2C(=O)CO` [corticosterone], the “immobility time (effect of inducer), forced swim test” value in assay [8] is “increased immobility time”. The “sucrose intake (effect of inducer)” value in assay [9] was “decreased sucrose intake”. Also, the “immobility time (effect of inducer), tail suspension test” value in [10] was “increased immobility time”.
Regarding `O=c1cc(-c2ccccc2)oc2c(O)c(O)ccc12` [7,8-DHF, 7,8-dihydroxyflavone], the “TrkB signaling and antidepressant responses” value with TrkB signaling was “stimulates TrkB signaling and promotes rapid antidepressant responses”.

B1: PDGF: recombinant platelet-derived growth factor (protein, UniProt P01127 82-190, looked up)
Platelet-derived growth …: SLGSLTIAEPAMIAECKTRTEVFEISRRLIDRTNANFLVWPPCVEVQRCSGCCNNRNVQCRPTQVQLRPVQVRKIEIVRKKPIFKKATVTLEDHLACKCETVAAARPVT
Take B1: in assay [11], the “Akt and S6K phosphorylation” value is “increased Akt and S6K phosphorylation”.

B2: brain-derived neurotrophic factor (protein, UniProt P23560 19-247, looked up)
Neurotrophic factor BDNF …: APMKEANIRGQGGLAYPGVRTHGTLESVNGPKAGSRGLTSLADTFEHVIEELLDEDQKVRPNEENNKDADLYTSRVMLSSQVPLEPPLLFLLEEYKNYLDAANMSMRVRRHSDPARRGELSVCDSISEWVTAADKKTAVDMSGGTVTVLEKVPVSKGQLKQYFYETKCNPMGYTKEGCRGIDKRHWNSQCRTTQSYVRALTMDSKKRIGWRFIRIDTSCVCTLTIKRGR
On to B2, for which the “dendritic complexity and number of neurite crossings” value in assay [12] was “significantly enhanced dendritic complexity and the number of neurite crossings”. Besides, the “number of PSD-95 puncta” value in [5] (BDNF 25 ng/mL, 24h) is “increased the number of PSD-95 puncta”.
